According to ChEMBL document CHEMBL1133653, “bis(2-(Acylamino)phenyl) disulfides, 2-(acylamino)benzenethiols, and S-(2-(acylamino)phenyl) alkanethioates as novel inhibitors of cholesteryl ester transfer protein” (J Med Chem, 2000):

Key:
Oryctolagus cuniculus [1] = assay: In vivo percent inhibition of cholesteryl ester transfer protein was measured 3h after oral administration of 30 mg/kg JW rabbits plasma; type: functional
Method in brief: (§1)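 Male JW rabbits, 11-15 weeks old, dosed orally; plasma taken 3 h post-dose and spun at 11000g for 5 min at 4 °C. Plasma (1.8 µL) diluted to 600 µL in Tris-buffered saline pH 7.4 with 0.1 mg/mL BSA. Incubated 15 h at 37 °C with [3H]CE-HDL and VLDL/LDL, then VLDL/LDL precipitated with dextran sulfate/MgCl2 and supernatant counted. Inhibition expressed relative to vehicle-dosed rabbits.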

[2] = biological target: T1, Cholesteryl ester transfer protein (Homo sapiens, UniProt P11597); assay: In vitro concentration required to inhibit 50% of cholesteryl ester transfer protein mediated cholesteryl ester transfer from HDL to VLDL and LDL in human plasma; type: cell-free
T1 sequence (P11597 whole entry): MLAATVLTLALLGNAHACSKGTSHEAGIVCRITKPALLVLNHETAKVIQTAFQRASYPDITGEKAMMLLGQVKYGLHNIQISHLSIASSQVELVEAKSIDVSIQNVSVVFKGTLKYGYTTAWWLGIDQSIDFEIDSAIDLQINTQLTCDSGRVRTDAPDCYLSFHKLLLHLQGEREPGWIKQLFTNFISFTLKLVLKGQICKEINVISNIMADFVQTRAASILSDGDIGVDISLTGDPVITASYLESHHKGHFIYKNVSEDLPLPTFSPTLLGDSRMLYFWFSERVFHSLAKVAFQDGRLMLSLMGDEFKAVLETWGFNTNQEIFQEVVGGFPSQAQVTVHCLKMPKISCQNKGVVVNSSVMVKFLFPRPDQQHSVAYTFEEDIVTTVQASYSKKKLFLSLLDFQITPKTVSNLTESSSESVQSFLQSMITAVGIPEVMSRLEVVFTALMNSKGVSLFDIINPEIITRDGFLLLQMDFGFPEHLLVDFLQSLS
Method in brief: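 Compound dissolved in 1:1 N-methyl-2-pyrrolidinone/PEG 400 and added to human plasma, with organic solvent at 2% final. Plasma then incubated with [3H]CE-labelled HDL at 37 °C for 4 h. ApoB lipoproteins precipitated with dextran sulfate (0.075% final) and MgCl2 (37.5 mM final). Transfer taken as the loss of supernatant HDL radioactivity. IC50 estimated from five-dose response curves.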

[3] = biological target: T2, Cholesteryl ester transfer protein (Homo sapiens) (UniProt P11597); assay: Percent inhibition of cholesteryl ester transfer protein in human plasma at 5 uM; type: cell-free
T2 sequence (whole entry): T1 sequence (P11597 whole entry)

[4] = biological target: T2, Cholesteryl ester transfer protein (Homo sapiens); assay: Percent inhibition of cholesteryl ester transfer protein in human plasma at 9 uM; type: cell-free
Oryctolagus cuniculus [5] = assay: In vivo percent inhibition of cholesteryl ester transfer protein was measured 3h after oral administration of 10 mg/kg JW rabbits plasma; type: functional; method in brief: as §1
Oryctolagus cuniculus [6] = assay: In vivo percent elevation evaluated from the plasma HDL levels in JW rabbits by oral administration of 100 mg/kg once a day for 3 days; type: functional
Method in brief: (§2)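 Male JW rabbits, 11-15 weeks old, N = 5, dosed orally once daily for 3 days. ApoB lipoproteins in plasma precipitated with 13% PEG 6000, and HDL cholesterol measured by enzymatic assay. Elevation expressed relative to vehicle-dosed rabbits.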

Oryctolagus cuniculus [7] = assay: In vivo percent elevation evaluated from the plasma HDL levels in JW rabbits by oral administration of 30 mg/kg once a day for 3 days; type: functional; method in brief: as §2

| Compound | IC50 [2] | further results |
| --- | --- | --- |
| CCC(CC)CC1(C(=O)Nc2ccccc2SC(C)=O)CCCCC1 |  | inhibition in vivo at 30 mg/kg (Oryctolagus cuniculus [1]): 40% |
| CCCCCC1(C(=O)Nc2ccccc2S)CCCCC1 | 7 µM |  |
| CC(C)(C)C(=O)Nc1cccc(SSc2cccc(NC(=O)C(C)(C)C)c2)c1 | > 500 µM |  |
| CN(C(=O)C(C)(C)C)c1ccccc1SSc1ccccc1N(C)C(=O)C(C)(C)C | > 300 µM |  |
| CCC(CC)CC1(C(=O)Nc2ccccc2SC)CCCCC1 | > 300 µM |  |
| CC1(C(=O)Nc2ccccc2OC(=O)Cc2ccccc2)CCCCC1 | > 300 µM |  |
| CCCCCCCC(=O)Nc1ccccc1SSc1ccccc1NC(=O)CCCCCCC | 21 µM |  |
| CCCCCCCC1(C(=O)Nc2ccccc2S)CCCCC1 | 7 µM |  |
| CC(C)CCCC1(C(=O)Nc2ccccc2S)CCCCC1 | 6 µM |  |
| CCCCC1(C(=O)Nc2ccccc2S)CCCCC1 | 9 µM |  |
| CCC(CC)CC1(C(=O)Nc2ccccc2S)CCCCC1 | 5 µM | inhibition [3]: 50% |
| CCC(CC)CC1(C(=O)Nc2ccccc2SC(=O)C(C)(C)C)CCCCC1 |  | inhibition in vivo at 30 mg/kg (Oryctolagus cuniculus [1]): 32% |
| CCCCCCC1(C(=O)Nc2ccccc2S)CCCCC1 | 6 µM |  |
| CC(C)(C)C(=O)Nc1ccccc1SSc1ccccc1NC(=O)C(C)(C)C | 13 µM |  |
| CC(C)(C)C(=O)Nc1ccc(SSc2ccc(NC(=O)C(C)(C)C)cc2)cc1 | > 500 µM |  |
| CC1(C(=O)Nc2ccccc2SSc2ccccc2NC(=O)C2(C)CCCCC2)CCCCC1 | 8 µM |  |
| CCC(=O)Nc1ccccc1SSc1ccccc1NC(=O)CC | 180 µM |  |
| CC(=O)Nc1ccccc1SSc1ccccc1NC(C)=O | 500 µM |  |
| CCC(CC)CC1(C(=O)Nc2ccccc2SC(=O)C(C)C)CCCCC1 [DALCETRAPIB] | 6 µM | inhibition [4]: 50%; inhibition in vivo at 10 mg/kg (Oryctolagus cuniculus [5]): 35%; inhibition in vivo at 30 mg/kg (Oryctolagus cuniculus [1]): 95%; Elevation (Oryctolagus cuniculus [6]): 54%; Elevation (Oryctolagus cuniculus [7]): 27% |
| CC(C)(C)NC(=O)c1ccccc1SSc1ccccc1C(=O)NC(C)(C)C | > 500 µM |  |
